For assay [1], the system named is HeLa. The assay can be described thus: Antiproliferative activity against human HeLa cells assessed as cell survival ratio at 0.5 uM treated 1 hr before 2Gy ionizing radiation measured after 6 to 8 days by DMR clonogenic assay. It is filed as functional. A digest of the protocol:
(§1)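 HeLa cells seeded in 6-well dishes, incubated overnight at 37 °C/5% CO2, pre-treated 1 h with vehicle or inhibitor (0.1 or 0.5 μM), then given 2 Gy X-ray IR and held overnight. Medium then replaced without compound and culture continued 6-8 days. Colonies Giemsa-stained and counted automatically. DMR = % survival (vehicle, 2 Gy) / % survival (compound, 2 Gy).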

The test system of assay [2] is HeLa. As to the kind of experiment: Antiproliferative activity against human HeLa cells assessed as cell survival ratio at 0.1 uM treated 1 hr before 2Gy ionizing radiation measured after 6 to 8 days by DMR clonogenic assay. It is filed as functional. A digest of the protocol:
as §1

In assay [3] the target is DNA-dependent protein kinase catalytic subunit (Homo sapiens, UniProt P78527). As to the kind of experiment: Inhibition of human DNA-PK using GST-tagged p53N66 as substrate after 1 hr by ELISA-based chemiluminiscence assay. In general terms: ELISA stands for enzyme-linked immunosorbent assay.
DNA-dependent protein kinase catalytic subunit, sequence (P78527 whole entry): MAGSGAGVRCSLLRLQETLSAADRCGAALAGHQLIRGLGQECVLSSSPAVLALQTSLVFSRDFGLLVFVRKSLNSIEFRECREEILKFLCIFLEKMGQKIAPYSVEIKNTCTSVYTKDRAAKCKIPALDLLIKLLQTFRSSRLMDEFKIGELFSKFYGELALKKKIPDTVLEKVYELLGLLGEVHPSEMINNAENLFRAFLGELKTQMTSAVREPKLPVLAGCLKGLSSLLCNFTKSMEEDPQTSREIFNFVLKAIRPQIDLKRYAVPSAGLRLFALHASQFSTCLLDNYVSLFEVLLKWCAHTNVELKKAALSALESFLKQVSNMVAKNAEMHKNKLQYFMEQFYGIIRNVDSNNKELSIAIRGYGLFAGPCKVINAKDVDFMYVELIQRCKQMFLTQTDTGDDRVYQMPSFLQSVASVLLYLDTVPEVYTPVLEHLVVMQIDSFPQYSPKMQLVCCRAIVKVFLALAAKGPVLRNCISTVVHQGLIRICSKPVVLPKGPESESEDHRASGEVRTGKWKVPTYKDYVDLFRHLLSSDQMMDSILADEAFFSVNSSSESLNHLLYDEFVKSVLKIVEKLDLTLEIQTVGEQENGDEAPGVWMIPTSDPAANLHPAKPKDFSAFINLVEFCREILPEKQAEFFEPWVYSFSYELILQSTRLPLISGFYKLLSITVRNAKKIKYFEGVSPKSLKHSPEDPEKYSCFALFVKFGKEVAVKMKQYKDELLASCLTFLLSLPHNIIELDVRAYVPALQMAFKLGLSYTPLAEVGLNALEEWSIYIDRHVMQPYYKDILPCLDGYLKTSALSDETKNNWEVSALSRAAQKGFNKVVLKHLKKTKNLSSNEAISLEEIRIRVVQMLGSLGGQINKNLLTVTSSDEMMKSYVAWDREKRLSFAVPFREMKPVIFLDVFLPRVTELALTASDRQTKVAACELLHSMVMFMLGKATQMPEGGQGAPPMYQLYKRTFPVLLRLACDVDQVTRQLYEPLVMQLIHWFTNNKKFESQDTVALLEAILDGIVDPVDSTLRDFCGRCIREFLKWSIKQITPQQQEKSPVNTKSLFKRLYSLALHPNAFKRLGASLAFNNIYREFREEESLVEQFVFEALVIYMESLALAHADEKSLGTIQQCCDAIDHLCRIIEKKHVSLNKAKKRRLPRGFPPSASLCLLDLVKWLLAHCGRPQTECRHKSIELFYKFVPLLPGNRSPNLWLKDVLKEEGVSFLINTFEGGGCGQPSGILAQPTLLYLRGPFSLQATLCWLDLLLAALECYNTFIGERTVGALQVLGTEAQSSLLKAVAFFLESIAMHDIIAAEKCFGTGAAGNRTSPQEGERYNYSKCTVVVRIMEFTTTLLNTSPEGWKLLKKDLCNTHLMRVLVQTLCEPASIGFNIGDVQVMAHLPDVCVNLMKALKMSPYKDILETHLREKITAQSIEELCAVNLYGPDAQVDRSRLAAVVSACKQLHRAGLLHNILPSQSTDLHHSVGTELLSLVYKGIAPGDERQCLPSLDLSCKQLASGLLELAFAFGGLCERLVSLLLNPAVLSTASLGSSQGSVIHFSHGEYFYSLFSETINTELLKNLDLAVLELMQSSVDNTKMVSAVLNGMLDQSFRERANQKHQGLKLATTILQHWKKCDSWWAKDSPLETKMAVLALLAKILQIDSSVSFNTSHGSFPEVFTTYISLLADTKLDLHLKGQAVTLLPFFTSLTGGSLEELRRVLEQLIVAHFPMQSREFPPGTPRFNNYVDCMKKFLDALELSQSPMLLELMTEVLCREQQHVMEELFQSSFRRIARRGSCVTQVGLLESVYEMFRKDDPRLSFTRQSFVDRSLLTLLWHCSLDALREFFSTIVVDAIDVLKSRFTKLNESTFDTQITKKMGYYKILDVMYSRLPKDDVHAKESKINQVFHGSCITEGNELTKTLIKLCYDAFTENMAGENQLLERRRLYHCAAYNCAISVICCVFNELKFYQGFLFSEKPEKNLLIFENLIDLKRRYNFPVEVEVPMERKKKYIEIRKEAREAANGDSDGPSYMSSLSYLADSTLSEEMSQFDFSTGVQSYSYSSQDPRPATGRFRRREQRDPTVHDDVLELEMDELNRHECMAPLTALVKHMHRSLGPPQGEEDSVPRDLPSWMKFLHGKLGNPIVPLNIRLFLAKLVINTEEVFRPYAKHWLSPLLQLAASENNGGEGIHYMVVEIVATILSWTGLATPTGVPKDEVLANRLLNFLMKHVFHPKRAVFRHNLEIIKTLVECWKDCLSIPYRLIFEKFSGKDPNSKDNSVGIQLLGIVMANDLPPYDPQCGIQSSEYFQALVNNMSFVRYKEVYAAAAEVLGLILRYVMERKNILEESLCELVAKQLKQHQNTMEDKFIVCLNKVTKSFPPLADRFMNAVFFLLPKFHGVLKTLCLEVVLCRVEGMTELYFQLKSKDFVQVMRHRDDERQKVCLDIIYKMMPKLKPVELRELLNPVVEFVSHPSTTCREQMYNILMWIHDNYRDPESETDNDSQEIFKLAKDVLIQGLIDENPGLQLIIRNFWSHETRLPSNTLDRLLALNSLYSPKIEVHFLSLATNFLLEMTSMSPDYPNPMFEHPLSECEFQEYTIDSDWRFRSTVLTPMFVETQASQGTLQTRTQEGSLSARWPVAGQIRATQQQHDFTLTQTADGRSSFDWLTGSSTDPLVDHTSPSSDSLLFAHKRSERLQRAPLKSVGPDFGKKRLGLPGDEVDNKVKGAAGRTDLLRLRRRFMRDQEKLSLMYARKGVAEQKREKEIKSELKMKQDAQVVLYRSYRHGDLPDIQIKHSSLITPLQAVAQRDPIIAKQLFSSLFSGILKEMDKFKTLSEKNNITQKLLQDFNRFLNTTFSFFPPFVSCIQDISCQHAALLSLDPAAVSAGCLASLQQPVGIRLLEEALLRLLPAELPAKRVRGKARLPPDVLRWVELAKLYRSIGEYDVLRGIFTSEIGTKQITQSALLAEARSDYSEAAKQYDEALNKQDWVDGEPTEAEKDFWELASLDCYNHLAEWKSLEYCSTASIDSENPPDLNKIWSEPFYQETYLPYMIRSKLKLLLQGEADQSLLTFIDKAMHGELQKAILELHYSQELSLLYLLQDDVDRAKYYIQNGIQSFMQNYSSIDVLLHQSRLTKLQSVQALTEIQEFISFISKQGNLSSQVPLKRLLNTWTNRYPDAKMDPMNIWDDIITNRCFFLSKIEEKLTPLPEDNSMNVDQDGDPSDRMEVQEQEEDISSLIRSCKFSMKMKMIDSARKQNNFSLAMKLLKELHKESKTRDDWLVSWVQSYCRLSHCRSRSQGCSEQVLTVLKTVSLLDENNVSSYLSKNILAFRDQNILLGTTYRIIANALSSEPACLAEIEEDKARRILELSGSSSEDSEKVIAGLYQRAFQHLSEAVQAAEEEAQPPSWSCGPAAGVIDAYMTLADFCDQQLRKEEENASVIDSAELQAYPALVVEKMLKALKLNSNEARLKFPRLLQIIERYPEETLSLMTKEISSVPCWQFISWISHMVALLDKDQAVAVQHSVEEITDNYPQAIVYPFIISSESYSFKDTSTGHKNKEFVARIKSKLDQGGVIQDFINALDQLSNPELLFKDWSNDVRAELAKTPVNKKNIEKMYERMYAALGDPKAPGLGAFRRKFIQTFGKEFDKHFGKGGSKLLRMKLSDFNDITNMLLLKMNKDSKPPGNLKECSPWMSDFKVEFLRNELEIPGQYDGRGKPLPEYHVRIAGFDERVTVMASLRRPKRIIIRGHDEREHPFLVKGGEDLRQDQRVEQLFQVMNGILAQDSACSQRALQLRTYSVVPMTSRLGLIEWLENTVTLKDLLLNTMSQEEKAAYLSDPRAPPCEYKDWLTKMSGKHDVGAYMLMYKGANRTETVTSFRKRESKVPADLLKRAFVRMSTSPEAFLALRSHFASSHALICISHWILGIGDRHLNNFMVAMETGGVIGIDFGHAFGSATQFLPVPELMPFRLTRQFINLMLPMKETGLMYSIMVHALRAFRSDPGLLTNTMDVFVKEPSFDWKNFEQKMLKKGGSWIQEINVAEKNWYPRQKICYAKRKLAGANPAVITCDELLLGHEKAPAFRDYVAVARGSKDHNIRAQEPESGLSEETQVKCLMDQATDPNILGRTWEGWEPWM

The record followed here is ChEMBL document CHEMBL2417539, “1-substituted (Dibenzo[b,d]thiophen-4-yl)-2-morpholino-4H-chromen-4-ones endowed with dual DNA-PK/PI3-K inhibitory activity” (J Med Chem, 2013).

Take `O=C(CCN1CCN(CCO)CC1)Nc1ccc(-c2cccc3c(=O)cc(N4CCOCC4)oc23)c2sc3ccccc3c12`: the Ratio is listed as 1.2 in assay [1] and 1 in assay [2]. For the same compound, the IC50 in assay [3] came to 29 nM.
The corresponding values for `CC(=O)N1CCN(C(=O)COc2ccc(-c3cccc4c(=O)cc(N5CCOCC5)oc34)c3sc4ccccc4c23)CC1` are 1.6, 1 and 16 nM.
For `O=C(CCN1CCOCC1)Nc1ccc(-c2cccc3c(=O)cc(N4CCOCC4)oc23)c2sc3ccccc3c12`, the Ratio is reported as 6.1 in assay [1] and 2 in assay [2]. Further, the IC50 in assay [3] stood at 41 nM.
On the same counts, the results for `O=C(CNCc1ccncc1)Nc1ccc(-c2cccc3c(=O)cc(N4CCOCC4)oc23)c2sc3ccccc3c12` are 5.5, 1.4 and 8 nM.
As for `COCCN1CCN(CCC(=O)Nc2ccc(-c3cccc4c(=O)cc(N5CCOCC5)oc34)c3sc4ccccc4c23)CC1`, the results for the Ratio in assay [1] and in assay [2] were 3.5 and 1.3, respectively. In assay [3], this compound came in with an IC50 of 19 nM.
On to `NCC(=O)Nc1ccc(-c2cccc3c(=O)cc(N4CCOCC4)oc23)c2sc3ccccc3c12`, for which the Ratio in assay [1] is reported as 9; in assay [2], 2.5. Moreover, the IC50 in assay [3] turned out to be 12 nM.
On the same counts, the results for `CCN1CCN(CCC(=O)Nc2ccc(-c3cccc4c(=O)cc(N5CCOCC5)oc34)c3sc4ccccc4c23)CC1` are 4.1, 1.4 and 33 nM.
For the compound `COC(=O)[C@H](CO)NCCOc1ccc(-c2cccc3c(=O)cc(N4CCOCC4)oc23)c2sc3ccccc3c12`, the Ratio in assay [1] turned out to be 10.5; in assay [2] it was 2.9. This compound also had an IC50 in assay [3] of 2 nM.
The corresponding values for `O=c1cc(N2CCOCC2)oc2c(-c3ccc(OCCN4CCOCC4)c4c3sc3ccccc34)cccc12` are 6.4, 1.5 and 8 nM.
On the same counts, the results for `O=C(CN1CCCCC1)Nc1ccc(-c2cccc3c(=O)cc(N4CCOCC4)oc23)c2sc3ccccc3c12` are 10.4, 1.2 and 21 nM.
For the compound `CN(C)CCN(C)CCOc1ccc(-c2cccc3c(=O)cc(N4CCOCC4)oc23)c2sc3ccccc3c12`, the midpoint of inhibition in assay [3], the IC50, lay at 5 nM.
Consider `CN(C)CC(=O)Nc1ccc(-c2cccc3c(=O)cc(N4CCOCC4)oc23)c2sc3ccccc3c12`, for which the Ratio came out at 7.4 in assay [1] and 1 in assay [2]. The IC50 in assay [3] stood at 18 nM.
On the same counts, the results for `CN(C)CCOc1ccc(-c2cccc3c(=O)cc(N4CCOCC4)oc23)c2sc3ccccc3c12` are 3.3, 1.8 and 8 nM.
For the compound `CN(C)CCN(C)CC(=O)Nc1ccc(-c2cccc3c(=O)cc(N4CCOCC4)oc23)c2sc3ccccc3c12`, the Ratio was determined as 5.7 in assay [1] and 1.1 in assay [2]. The compound also showed an IC50 in assay [3] of 57 nM.
On the same counts, the results for `CN1CCCN(CCC(=O)Nc2ccc(-c3cccc4c(=O)cc(N5CCOCC5)oc34)c3sc4ccccc4c23)CC1` are 2.6, 1.1 and 41 nM.
`C[C@@H]1CN(CCC(=O)Nc2ccc(-c3cccc4c(=O)cc(N5CCOCC5)oc34)c3sc4ccccc4c23)C[C@H](C)O1`: the results for the Ratio in assay [1] and in assay [2] were 9.3 and 2.4, respectively. Also, half-maximal inhibition in assay [3] (IC50) required 9 nM.
As for `O=C(COc1ccc(-c2cccc3c(=O)cc(N4CCOCC4)oc23)c2sc3ccccc3c12)NCc1ccncc1`, the values for the Ratio in assay [1] and in assay [2] were 1.1 and 1, respectively. In assay [3], inhibition was half-maximal at 10 nM (IC50).
On the same counts, the results for `COC(=O)[C@H](CO)NC(=O)COc1ccc(-c2cccc3c(=O)cc(N4CCOCC4)oc23)c2sc3ccccc3c12` are 6.1, 1.5 and 6 nM.
On the same counts, the results for `NCCNCCC(=O)Nc1ccc(-c2cccc3c(=O)cc(N4CCOCC4)oc23)c2sc3ccccc3c12` are 1.4, 1.2 and 22 nM.
In the case of `O=C(CCN1CCCN(CCO)CC1)Nc1ccc(-c2cccc3c(=O)cc(N4CCOCC4)oc23)c2sc3ccccc3c12`, the values for the Ratio in assay [1] and in assay [2] were 1.1 and 1.2, respectively. In assay [3], this compound displayed an IC50 of 42 nM.
Regarding `COCCN(CCOC)CC(=O)Nc1ccc(-c2cccc3c(=O)cc(N4CCOCC4)oc23)c2sc3ccccc3c12`, the figures for the Ratio in assay [1] and in assay [2] were 7.9 and 1.5, respectively. The compound also had an IC50 in assay [3] of 18 nM.
The corresponding values for `O=C(CNCC1CCCO1)Nc1ccc(-c2cccc3c(=O)cc(N4CCOCC4)oc23)c2sc3ccccc3c12` (stereo not drawn) are 7.7, 1.7 and 14 nM.
For the compound `CCN(CC(=O)Nc1ccc(-c2cccc3c(=O)cc(N4CCOCC4)oc23)c2sc3ccccc3c12)Cc1ccncc1`, the Ratio in assay [1] was determined as 14.1; in assay [2] it was 1.5. The 50% inhibitory concentration (IC50) in assay [3] is 8 nM.
The corresponding values for `O=C(CCN1CCCCCC1)Nc1ccc(-c2cccc3c(=O)cc(N4CCOCC4)oc23)c2sc3ccccc3c12` are 8.4, 3.1 and 11 nM.
On the same counts, the results for `CN(C)CCN(C)C(=O)COc1ccc(-c2cccc3c(=O)cc(N4CCOCC4)oc23)c2sc3ccccc3c12` are 2.1, 1.4 and 53 nM.
On the same counts, the results for `O=C(CCNCCO)Nc1ccc(-c2cccc3c(=O)cc(N4CCOCC4)oc23)c2sc3ccccc3c12` are 0.9, 0.9 and 10 nM.
As for `CN1CCCC1CCNCCC(=O)Nc1ccc(-c2cccc3c(=O)cc(N4CCOCC4)oc23)c2sc3ccccc3c12` (stereo not drawn), the Ratio worked out at 1.2 in assay [1] and 1.3 in assay [2]. Moreover, in assay [3], the IC50 was found to be 13 nM.
The corresponding values for `O=C(CCNCc1ccncc1)Nc1ccc(-c2cccc3c(=O)cc(N4CCOCC4)oc23)c2sc3ccccc3c12` are 2.6, 1.1 and 12 nM.
Regarding `CN1CCN(CCOc2ccc(-c3cccc4c(=O)cc(N5CCOCC5)oc34)c3sc4ccccc4c23)CC1`, the Ratio in assay [1] is on record as 5.1; in assay [2], 3.1. For the same compound, the IC50 in assay [3] turned out to be 7 nM.
On the same counts, the results for `O=C(CCNCCCN1CCOCC1)Nc1ccc(-c2cccc3c(=O)cc(N4CCOCC4)oc23)c2sc3ccccc3c12` are 1.4, 0.9 and 9 nM.
On the same counts, the results for `O=C(CN1CCN(c2ccc(F)cc2)CC1)Nc1ccc(-c2cccc3c(=O)cc(N4CCOCC4)oc23)c2sc3ccccc3c12` are 4.9, 1 and 15 nM.
Regarding `CC(=O)N1CCN(CCC(=O)Nc2ccc(-c3cccc4c(=O)cc(N5CCOCC5)oc34)c3sc4ccccc4c23)CC1`, the Ratio in assay [1] was determined as 1.4; in assay [2], 0.9. Besides, 23 nM corresponded to half-maximal inhibition in assay [3] (IC50).
In the case of `CC(C)N1CCN(CCOc2ccc(-c3cccc4c(=O)cc(N5CCOCC5)oc34)c3sc4ccccc4c23)CC1`, the figures for the Ratio in assay [1] and in assay [2] were 6.3 and 1.6, respectively. Besides, in assay [3], it took 3 nM to reach half-maximal inhibition (IC50).
The corresponding values for `O=C(CCN(CCO)CCO)Nc1ccc(-c2cccc3c(=O)cc(N4CCOCC4)oc23)c2sc3ccccc3c12` are 0.8, 1 and 26 nM.
`C[C@@H]1CN(C(=O)COc2ccc(-c3cccc4c(=O)cc(N5CCOCC5)oc34)c3sc4ccccc4c23)C[C@H](C)O1`: the figures for the Ratio in assay [1] and in assay [2] were 1 and 0.9, respectively. This compound showed an IC50 in assay [3] of 61 nM.
On the same counts, the results for `CC(=O)N1CCN(CC(=O)Nc2ccc(-c3cccc4c(=O)cc(N5CCOCC5)oc34)c3sc4ccccc4c23)CC1` are 4.8, 1.4 and 5 nM.
The corresponding values for `O=C(CNCCO)Nc1ccc(-c2cccc3c(=O)cc(N4CCOCC4)oc23)c2sc3ccccc3c12` are 6.2, 1.6 and 8 nM.
For the compound `O=c1cc(N2CCOCC2)oc2c(-c3ccc(OCCNc4cccnc4)c4c3sc3ccccc34)cccc12`, the values for the Ratio in assay [1] and in assay [2] were 1 and 0.9, respectively. In addition, the half-maximal inhibitory concentration (IC50) in assay [3] came out at 2 nM.
Regarding `O=C(CNCCN1CCCCC1)Nc1ccc(-c2cccc3c(=O)cc(N4CCOCC4)oc23)c2sc3ccccc3c12`, the Ratio was determined as 9.6 in assay [1] and 1.3 in assay [2]. In assay [3], this compound had an IC50 of 61 nM.
As for `CCN(CC)CC(=O)Nc1ccc(-c2cccc3c(=O)cc(N4CCOCC4)oc23)c2sc3ccccc3c12`, the Ratio in assay [1] was 3.7; in assay [2], 1.2. Further, in assay [3], inhibition was half-maximal at 84 nM (IC50).
The corresponding values for `CCN(CC)CCC(=O)Nc1ccc(-c2cccc3c(=O)cc(N4CCOCC4)oc23)c2sc3ccccc3c12` are 5.7, 1.8 and 12 nM.
Turning to `O=C(COc1ccc(-c2cccc3c(=O)cc(N4CCOCC4)oc23)c2sc3ccccc3c12)N1CCCCC1`, the Ratio is reported as 5.1 in assay [1] and 1.4 in assay [2]. This compound also gave an IC50 in assay [3] of 19 nM.
Take `C[C@@H]1CN(CC(=O)Nc2ccc(-c3cccc4c(=O)cc(N5CCOCC5)oc34)c3sc4ccccc4c23)C[C@H](C)O1`: the Ratio in assay [1] came to 8.2; in assay [2], 1.3. In addition, it took 4 nM to reach half-maximal inhibition in assay [3] (IC50).
Consider `CCN(CC)CCOc1ccc(-c2cccc3c(=O)cc(N4CCOCC4)oc23)c2sc3ccccc3c12`, for which the concentration for half-maximal inhibition (IC50) in assay [3] stood at 22 nM.

Broadly, the IC50 is the point on the concentration scale where inhibition reaches its midpoint. A higher IC50 goes with weaker potency.
